Laboratory results from ChEMBL document CHEMBL1154183, “Structure-based optimization of potent and selective inhibitors of the tyrosine kinase erythropoietin producing human hepatocellular carcinoma receptor B4 (EphB4)” (J Med Chem, 2009).

Tests used:
[1] = target: ALK tyrosine kinase receptor (Homo sapiens) (UniProt Q9UM73); test: Binding affinity to ALK assessed as percentage of kinase remaining bound to the bead at 1 uM by T7 phage display based binding assay
Method in brief: (§1)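 Competition binding assay run by a contract lab. Each kinase was expressed as a fusion to T7 phage, full-length for small kinases and catalytic domain for large ones. Phage were mixed with an immobilized known kinase inhibitor on streptavidin magnetic beads and with test compound at a single 1 μM. Kinase/phage still bound to the beads was quantified by qPCR and expressed as % of DMSO control.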

[2] = target: Cytoplasmic tyrosine-protein kinase BMX (Homo sapiens) (UniProt P51813); test: Binding affinity to BMX assessed as percentage of kinase remaining bound to the bead at 1 uM by T7 phage display based binding assay; method in brief: as §1
[3] = target: Fibroblast growth factor receptor 3 (Homo sapiens) (UniProt P22607); test: Binding affinity to FGFR3 assessed as percentage of kinase remaining bound to the bead at 1 uM by T7 phage display based binding assay; method in brief: as §1
[4] = target: Eukaryotic elongation factor 2 kinase (Homo sapiens) (UniProt O00418); test: Inhibition of EF2K assessed as remaining enzyme activity at 1 uM relative to DMSO
Method in brief: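 Radiometric kinase assay run robotically at room temperature for 30 min, linear in time and enzyme. Conditions: 10 mM magnesium acetate, [γ-33P]ATP (800 cpm/pmol) at 5, 20 or 50 μM per kinase, at or below its ATP Km. Started with MgATP and stopped with orthophosphoric acid, then spotted on P81 filters. Reported as mean % activity of duplicates versus DMSO controls.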

[5] = target: Serine/threonine-protein kinase 26 (Homo sapiens) (UniProt Q9P289); test: Inhibition of MST4 assessed as remaining enzyme activity at 1 uM relative to DMSO
Method in brief: (§2)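 Radiometric kinase assay run robotically at room temperature for 30 min. Contained 10 mM magnesium acetate and [γ-33P]ATP (800 cpm/pmol) at 5, 20 or 50 μM, chosen per kinase to be at or below its ATP Km. Reactions were started with MgATP, stopped with orthophosphoric acid and spotted onto P81 filters. Result is mean % activity of duplicates at one inhibitor concentration versus DMSO control.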

[6] = target: Myosin light chain kinase, smooth muscle (Homo sapiens) (UniProt Q15746); test: Inhibition of SmMLCK assessed as remaining enzyme activity at 1 uM relative to DMSO
[7] = target: Glycogen synthase kinase-3 beta (Homo sapiens) (UniProt P49841); test: Inhibition of GSK3-beta assessed as remaining enzyme activity at 1 uM relative to DMSO
Method in brief: (§3)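 Dundee kinase panel, radiometric: [γ-33P]ATP (800 cpm/pmol) at 5, 20 or 50 μM, at or below each kinase's ATP Km; 10 mM magnesium acetate; robotic, room temperature, 30 min. Reactions started with MgATP, stopped with orthophosphoric acid, spotted onto P81 filters. Inhibitor tested at a single concentration; mean % activity of duplicates relative to DMSO control.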

[8] = target: Mitogen-activated protein kinase 14 (Homo sapiens) (UniProt Q16539); test: Inhibition of p38alpha assessed as remaining enzyme activity at 3 uM relative to DMSO
[9] = target: Ribosomal protein S6 kinase alpha-5 (Homo sapiens) (UniProt O75582); test: Inhibition of MSK1 assessed as remaining enzyme activity at 3 uM relative to DMSO; method in brief: as §2
[10] = target: MAP kinase-interacting serine/threonine-protein kinase 2 (Homo sapiens) (UniProt Q9HBH9); test: Inhibition of MNK2 assessed as remaining enzyme activity at 3 uM relative to DMSO; method in brief: as §2
[11] = target: Ephrin type-A receptor 2 (Homo sapiens) (UniProt P29317); test: Inhibition of EPHA2 assessed as remaining enzyme activity at 3 uM relative to DMSO; method in brief: as §3
[12] = target: NUAK family SNF1-like kinase 1 (Homo sapiens) (UniProt O60285); test: Inhibition of NUAK1 assessed as remaining enzyme activity at 3 uM relative to DMSO; method in brief: as §2
[13] = target: Mitogen-activated protein kinase kinase kinase 11 (Homo sapiens) (UniProt Q16584); test: Inhibition of MLK3 assessed as remaining enzyme activity at 3 uM relative to DMSO; method in brief: as §2

Fibroblast growth factor receptor 3 (Homo sapiens), sequence (P22607 23-806 limits assumed): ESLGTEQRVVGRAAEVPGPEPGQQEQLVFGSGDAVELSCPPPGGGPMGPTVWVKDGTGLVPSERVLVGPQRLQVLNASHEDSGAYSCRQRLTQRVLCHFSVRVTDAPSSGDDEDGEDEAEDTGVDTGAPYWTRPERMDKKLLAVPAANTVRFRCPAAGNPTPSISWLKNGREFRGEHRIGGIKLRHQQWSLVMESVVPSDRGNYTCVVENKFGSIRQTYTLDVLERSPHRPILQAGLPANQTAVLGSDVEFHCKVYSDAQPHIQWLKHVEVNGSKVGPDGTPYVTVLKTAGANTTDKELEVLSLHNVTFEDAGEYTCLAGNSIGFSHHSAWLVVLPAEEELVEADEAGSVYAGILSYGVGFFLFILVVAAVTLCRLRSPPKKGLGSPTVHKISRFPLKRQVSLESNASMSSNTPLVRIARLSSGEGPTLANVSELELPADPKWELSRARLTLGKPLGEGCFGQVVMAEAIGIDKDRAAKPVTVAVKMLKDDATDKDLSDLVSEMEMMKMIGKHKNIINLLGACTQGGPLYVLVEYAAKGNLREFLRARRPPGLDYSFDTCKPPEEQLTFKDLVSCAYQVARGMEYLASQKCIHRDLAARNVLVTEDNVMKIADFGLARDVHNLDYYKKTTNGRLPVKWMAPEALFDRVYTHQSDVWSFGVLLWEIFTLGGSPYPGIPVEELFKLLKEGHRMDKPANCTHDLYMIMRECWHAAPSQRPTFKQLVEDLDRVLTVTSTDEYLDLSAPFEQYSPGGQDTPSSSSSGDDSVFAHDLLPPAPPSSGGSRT
Myosin light chain kinase, smooth muscle (Homo sapiens), sequence (Q15746 whole entry): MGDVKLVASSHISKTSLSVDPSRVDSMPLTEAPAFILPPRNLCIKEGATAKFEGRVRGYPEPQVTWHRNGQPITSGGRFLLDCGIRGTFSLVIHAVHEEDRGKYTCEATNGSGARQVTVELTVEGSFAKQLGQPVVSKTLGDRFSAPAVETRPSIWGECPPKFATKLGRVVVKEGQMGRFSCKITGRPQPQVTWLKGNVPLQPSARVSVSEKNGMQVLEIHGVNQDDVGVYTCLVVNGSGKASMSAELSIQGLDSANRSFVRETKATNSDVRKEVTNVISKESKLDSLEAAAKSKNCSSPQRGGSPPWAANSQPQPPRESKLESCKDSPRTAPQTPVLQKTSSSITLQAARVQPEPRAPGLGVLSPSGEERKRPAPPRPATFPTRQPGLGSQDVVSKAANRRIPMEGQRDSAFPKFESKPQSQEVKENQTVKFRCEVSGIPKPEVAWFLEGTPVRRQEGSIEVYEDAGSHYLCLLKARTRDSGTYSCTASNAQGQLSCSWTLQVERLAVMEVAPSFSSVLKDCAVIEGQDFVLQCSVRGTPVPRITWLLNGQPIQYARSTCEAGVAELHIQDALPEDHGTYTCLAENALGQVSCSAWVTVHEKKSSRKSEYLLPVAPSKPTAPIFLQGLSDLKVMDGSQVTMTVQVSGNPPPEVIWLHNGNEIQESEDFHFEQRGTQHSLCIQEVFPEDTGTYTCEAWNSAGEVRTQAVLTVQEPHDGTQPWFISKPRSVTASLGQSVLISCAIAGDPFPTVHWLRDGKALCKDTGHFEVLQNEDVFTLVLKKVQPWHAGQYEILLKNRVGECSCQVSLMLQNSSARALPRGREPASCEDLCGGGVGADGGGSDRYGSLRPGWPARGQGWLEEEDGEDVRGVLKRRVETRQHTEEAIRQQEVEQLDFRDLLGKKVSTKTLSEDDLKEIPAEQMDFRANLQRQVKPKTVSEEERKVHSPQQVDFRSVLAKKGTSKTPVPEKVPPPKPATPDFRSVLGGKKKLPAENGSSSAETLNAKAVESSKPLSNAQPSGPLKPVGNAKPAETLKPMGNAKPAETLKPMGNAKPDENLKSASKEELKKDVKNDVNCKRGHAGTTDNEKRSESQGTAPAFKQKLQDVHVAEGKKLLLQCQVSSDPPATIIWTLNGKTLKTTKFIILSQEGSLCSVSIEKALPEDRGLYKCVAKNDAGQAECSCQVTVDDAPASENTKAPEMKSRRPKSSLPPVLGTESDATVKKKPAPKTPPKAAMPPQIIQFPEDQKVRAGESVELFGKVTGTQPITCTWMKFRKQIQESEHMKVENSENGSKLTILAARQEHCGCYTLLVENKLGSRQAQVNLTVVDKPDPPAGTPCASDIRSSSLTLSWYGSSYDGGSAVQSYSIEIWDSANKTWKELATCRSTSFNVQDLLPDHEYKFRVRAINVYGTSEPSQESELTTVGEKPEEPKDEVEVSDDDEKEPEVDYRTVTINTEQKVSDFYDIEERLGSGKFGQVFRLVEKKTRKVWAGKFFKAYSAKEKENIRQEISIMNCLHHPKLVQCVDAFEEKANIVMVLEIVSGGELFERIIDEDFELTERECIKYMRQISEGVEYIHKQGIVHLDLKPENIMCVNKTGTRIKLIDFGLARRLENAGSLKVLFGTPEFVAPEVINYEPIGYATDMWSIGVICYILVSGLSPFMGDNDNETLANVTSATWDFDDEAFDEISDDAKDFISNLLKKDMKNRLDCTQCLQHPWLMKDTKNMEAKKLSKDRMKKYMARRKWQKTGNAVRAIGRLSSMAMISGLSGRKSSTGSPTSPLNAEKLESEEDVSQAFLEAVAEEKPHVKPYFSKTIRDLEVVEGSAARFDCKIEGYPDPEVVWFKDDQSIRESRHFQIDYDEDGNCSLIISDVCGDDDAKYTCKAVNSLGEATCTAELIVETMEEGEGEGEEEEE
Glycogen synthase kinase-3 beta (Homo sapiens), sequence (P49841 whole entry, looked up): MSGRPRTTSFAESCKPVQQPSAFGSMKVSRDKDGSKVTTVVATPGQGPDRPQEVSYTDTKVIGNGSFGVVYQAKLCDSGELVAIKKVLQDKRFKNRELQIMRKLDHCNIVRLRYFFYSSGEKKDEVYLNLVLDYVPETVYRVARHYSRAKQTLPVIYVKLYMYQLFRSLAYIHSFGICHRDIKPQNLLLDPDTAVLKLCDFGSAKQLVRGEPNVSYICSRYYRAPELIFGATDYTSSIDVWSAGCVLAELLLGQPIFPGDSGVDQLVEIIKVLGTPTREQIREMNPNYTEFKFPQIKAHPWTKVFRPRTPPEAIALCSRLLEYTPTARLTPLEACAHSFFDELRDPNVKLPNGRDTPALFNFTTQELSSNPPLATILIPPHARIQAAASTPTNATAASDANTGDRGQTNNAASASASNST
Eukaryotic elongation factor 2 kinase (Homo sapiens), sequence (O00418 whole entry): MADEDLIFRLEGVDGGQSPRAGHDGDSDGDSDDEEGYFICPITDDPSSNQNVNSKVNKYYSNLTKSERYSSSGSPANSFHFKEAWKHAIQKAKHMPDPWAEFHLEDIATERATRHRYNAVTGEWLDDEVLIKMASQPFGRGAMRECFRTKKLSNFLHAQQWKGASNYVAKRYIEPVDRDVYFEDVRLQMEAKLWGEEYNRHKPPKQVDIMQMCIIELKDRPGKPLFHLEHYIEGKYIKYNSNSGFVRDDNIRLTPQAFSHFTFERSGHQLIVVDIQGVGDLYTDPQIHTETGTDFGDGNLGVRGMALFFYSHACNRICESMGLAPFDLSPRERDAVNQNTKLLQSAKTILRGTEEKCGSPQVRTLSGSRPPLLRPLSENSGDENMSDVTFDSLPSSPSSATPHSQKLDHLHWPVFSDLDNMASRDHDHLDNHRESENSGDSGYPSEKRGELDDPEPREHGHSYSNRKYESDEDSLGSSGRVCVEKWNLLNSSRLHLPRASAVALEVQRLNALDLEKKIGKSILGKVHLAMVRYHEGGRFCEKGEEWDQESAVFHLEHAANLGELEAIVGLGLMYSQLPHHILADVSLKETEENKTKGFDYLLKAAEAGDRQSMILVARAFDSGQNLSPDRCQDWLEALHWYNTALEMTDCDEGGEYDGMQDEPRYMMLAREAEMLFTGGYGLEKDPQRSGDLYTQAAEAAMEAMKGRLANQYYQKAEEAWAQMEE
NUAK family SNF1-like kinase 1 (Homo sapiens), sequence (O60285 whole entry): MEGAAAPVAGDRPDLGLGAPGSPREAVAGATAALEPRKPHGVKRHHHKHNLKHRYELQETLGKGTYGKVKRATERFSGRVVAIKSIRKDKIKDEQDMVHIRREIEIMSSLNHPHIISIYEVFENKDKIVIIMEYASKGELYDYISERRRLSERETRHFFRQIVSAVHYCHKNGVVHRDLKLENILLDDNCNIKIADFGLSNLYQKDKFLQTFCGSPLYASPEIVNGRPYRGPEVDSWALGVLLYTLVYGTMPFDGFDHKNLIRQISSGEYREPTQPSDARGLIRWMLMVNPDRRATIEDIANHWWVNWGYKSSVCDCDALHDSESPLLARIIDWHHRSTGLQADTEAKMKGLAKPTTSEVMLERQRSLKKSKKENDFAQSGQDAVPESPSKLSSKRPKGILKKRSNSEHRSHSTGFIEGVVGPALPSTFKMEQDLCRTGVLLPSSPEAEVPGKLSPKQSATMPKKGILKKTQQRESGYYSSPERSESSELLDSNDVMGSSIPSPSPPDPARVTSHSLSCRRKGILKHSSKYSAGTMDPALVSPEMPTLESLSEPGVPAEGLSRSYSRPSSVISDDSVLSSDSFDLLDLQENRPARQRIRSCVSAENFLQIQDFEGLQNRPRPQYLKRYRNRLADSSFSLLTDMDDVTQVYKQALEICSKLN
Serine/threonine-protein kinase 26 (Homo sapiens), sequence (Q9P289 2-416 limits assumed): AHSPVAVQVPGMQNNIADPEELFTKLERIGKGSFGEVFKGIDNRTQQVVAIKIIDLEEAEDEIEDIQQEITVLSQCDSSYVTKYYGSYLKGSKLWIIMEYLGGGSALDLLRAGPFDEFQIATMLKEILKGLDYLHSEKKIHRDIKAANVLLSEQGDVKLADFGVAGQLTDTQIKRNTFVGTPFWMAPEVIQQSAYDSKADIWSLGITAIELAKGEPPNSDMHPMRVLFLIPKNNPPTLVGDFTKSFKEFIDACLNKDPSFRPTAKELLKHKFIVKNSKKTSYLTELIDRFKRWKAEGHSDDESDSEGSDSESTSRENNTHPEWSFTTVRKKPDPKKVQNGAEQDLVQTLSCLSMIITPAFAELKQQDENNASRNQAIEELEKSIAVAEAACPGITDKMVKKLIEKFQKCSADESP

| Compound | Activity [1] [%] | Activity [2] [%] | Activity [3] [%] | Activity [4] [%] | Activity [5] [%] | Activity [6] [%] | Activity [7] [%] | Activity [8] [%] | Activity [9] [%] | Activity [10] [%] | Activity [11] [%] | Activity [12] [%] | Activity [13] [%] |
| --- | --- | --- | --- | --- | --- | --- | --- | --- | --- | --- | --- | --- | --- |
| COc1ccccc1-n1c(-c2cc(O)ccc2C)cn2c3c(=O)[nH]c(=O)n(C)c3nc12 | 99 | 55 | 89 | 96 | 78 | 87 | 89 |  |  |  |  |  |  |
| COc1ccccc1-n1c(-c2ccccc2C)cn2c3c(=O)[nH]c(=O)n(C)c3nc12 |  |  |  |  |  |  |  | 87 | 95 | 85 | 10 | 140 | 136 |
